Data on 37 sequences can be found in the array DNA melting data of Ke et al. (doi:10.1101/2024.01.08.574731).

Data set [1] in a line: melting temperature; fluorescence melt of hairpins on a sequencing array, two-state fit, raised by 9.35 °C to match UV melts. As to conditions: sodium 0.088 M. In short, it runs like this:
(§1)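 Hairpins were imaged by Cy3 fluorescence on a sequenced MiSeq flow cell with annealed Cy3 and quencher oligos, in 50 mM Na-HEPES pH 8.0, 25 mM NaCl, in 2.5 °C steps up to 60 °C. Bootstrapped two-state fits of normalised signals gave melting temperature and folding enthalpy. Four replicates were combined by inverse variance, and fitted temperatures were raised by 9.35 °C to match UV melts.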

Data set [2] can be described thus: folding enthalpy; higher = less favourable; fluorescence melt of hairpins on a sequencing array, two-state fit. The conditions noted are these: sodium 0.088 M. The procedure, abridged: as §1

For GGTCATGGAAACATGACC (((((((....))))))), the Tm in data set [1] was found to be 65.5 °C. The folding enthalpy in data set [2] is -51.8 kcal/mol.

As for GGTCATGGAAACATGGCC ((.((((....)))).)), the Tm in data set [1] amounted to 54.5 °C. In addition, in data set [2], the folding enthalpy is -60.3 kcal/mol.

Regarding GGTCATGGAAACGTGATC (.(((.(....).))).), the Tm in data set [1] is 35.5 °C. The folding enthalpy in data set [2] is -20 kcal/mol.

With GGTCCAGGAAACCGGACC (((((.(....).))))), the Tm in data set [1] was 53.3 °C. The folding enthalpy in data set [2] was -38.8 kcal/mol.

As for GGTCCAGGAAACTGGGCC ((.((((....)))).)), the Tm in data set [1] is 60.2 °C. For the same sequence, the folding enthalpy in data set [2] was -43.4 kcal/mol.

As for GGTCCCCCGAAAGGGACC (((..(((....)))))), the Tm in data set [1] came to 63.9 °C. Further, the folding enthalpy in data set [2] is -29.9 kcal/mol.

For GGTCCCGAAAGGGAACC ((((((....))).))), the Tm in data set [1] stood at 60.5 °C. The folding enthalpy in data set [2] is -18.5 kcal/mol.

Regarding GGTCCCGAAAGGGCTACC ((((((....)))..))), in data set [1], the Tm came out at 39.8 °C. For the same sequence, the folding enthalpy in data set [2] is -10.9 kcal/mol.

With GGTCCGACGAAAGTCACC (((..(((....)))))), the Tm in data set [1] worked out at 28.4 °C. In addition, the folding enthalpy in data set [2] was -14.1 kcal/mol.

GGTCCGCGAAAGCGACC (((.(((....)))))): the Tm in data set [1] turned out to be 62.4 °C. The folding enthalpy in data set [2] was -16.8 kcal/mol.

GGTCCGGGAAACCAGACC ((((.((....)).)))): the Tm in data set [1] was 46.4 °C. For the same sequence, the folding enthalpy in data set [2] is -28.6 kcal/mol.

GGTCCGGGAAACTGGACC (((((.(....).))))): the Tm in data set [1] amounted to 58.8 °C. Moreover, in data set [2], the folding enthalpy is -45.3 kcal/mol.

As for GGTCCTCCGAAAGGAACC (((..(((....)))))), the Tm in data set [1] amounted to 32.9 °C. Also, the folding enthalpy in data set [2] is -13 kcal/mol.

As for GGTCGACCGAAAGGTACC (((..(((....)))))), the Tm in data set [1] amounted to 31.8 °C. In data set [2], the folding enthalpy is -14 kcal/mol.

In the case of GGTCGAGGAAACTCGATC (.(((((....))))).), in data set [1], the Tm stood at 52.2 °C. Also, the folding enthalpy in data set [2] was -30.7 kcal/mol.

Take GGTCGAGGAAACTTGGCC ((.(.((....)).).)): in data set [1], the Tm came to 42.4 °C. The folding enthalpy in data set [2] was -25.3 kcal/mol.

Turning to GGTCGCCCGAAAGGGACC (((..(((....)))))), the Tm in data set [1] was 45.1 °C. Further, the folding enthalpy in data set [2] was -15.8 kcal/mol.

Turning to GGTCGCGAAAGCGACACC ((((((....)))..))), in data set [1], the Tm was 60.7 °C. The folding enthalpy in data set [2] was -5.57 kcal/mol.

On to GGTCGCGAAAGCGGACC ((((((....))).))), for which the Tm in data set [1] worked out at 67.1 °C. Further, the folding enthalpy in data set [2] is -22.9 kcal/mol.

GGTCGCGAAAGCGGCACC ((((((....)))..))): the Tm in data set [1] stood at 52.8 °C. Also, the folding enthalpy in data set [2] is -9.3 kcal/mol.

GGTCGCGAAAGCGGGACC ((((((....)))..))): the Tm in data set [1] is 52.1 °C. Also, the folding enthalpy in data set [2] was -18.9 kcal/mol.

Consider GGTCGCGGAAACACGACC (((((.(....).))))), for which, in data set [1], the Tm is 56.9 °C. Further, the folding enthalpy in data set [2] was -41 kcal/mol.

GGTCGGGGAAACTCGGCC ((.((.(....).)).)): the Tm in data set [1] amounted to 49.1 °C. Moreover, the folding enthalpy in data set [2] is -34 kcal/mol.

GGTCGTGCGAAAGCAACC (((..(((....)))))): the Tm in data set [1] was found to be 27.6 °C. Also, the folding enthalpy in data set [2] was -8.03 kcal/mol.

Regarding GGTCGTGGAAACACAACC (((.(((....))).))), in data set [1], the Tm came to 42.5 °C. In data set [2], the folding enthalpy was -27.6 kcal/mol.

In the case of GGTCGTGGAAACACGGCC ((.((((....)))).)), in data set [1], the Tm is 61.8 °C. Moreover, the folding enthalpy in data set [2] is -56.7 kcal/mol.

For GGTCGTGGAAACATGACC ((((.((....)).)))), the Tm in data set [1] came to 56.5 °C. Besides, in data set [2], the folding enthalpy is -34 kcal/mol.

Turning to GGTCGTGGAAACGCGACC (((((.(....).))))), in data set [1], the Tm is 60 °C. The folding enthalpy in data set [2] was -50.9 kcal/mol.

For GGTCTACGAAAGTAAACC (((.(((....))).))), the Tm in data set [1] was 39.3 °C. Moreover, the folding enthalpy in data set [2] is -26.2 kcal/mol.

Turning to GGTCTAGCGAAAGCTACC (((..(((....)))))), the Tm in data set [1] was 31.2 °C. The folding enthalpy in data set [2] was -10.1 kcal/mol.

In the case of GGTCTCCCGAAAGGGACC (((..(((....)))))), the Tm in data set [1] worked out at 41.2 °C. Besides, in data set [2], the folding enthalpy was -12.4 kcal/mol.

Turning to GGTCTCGAAAGAGACACC ((((((....)))..))), the Tm in data set [1] came out at 48.4 °C. In addition, the folding enthalpy in data set [2] is -9.21 kcal/mol.

GGTCTCGAAAGAGGCACC ((((((....)))..))): the Tm in data set [1] turned out to be 39.1 °C. Besides, the folding enthalpy in data set [2] is -14.5 kcal/mol.

Consider GGTCTCGGAAACGAAACC (((.(((....))).))), for which the Tm in data set [1] turned out to be 39.2 °C. The folding enthalpy in data set [2] was -27.5 kcal/mol.

As to GGTCTCGGAAACGGGACC ((((.((....)).)))), in data set [1], the Tm stood at 57.5 °C. The folding enthalpy in data set [2] is -44 kcal/mol.

As for GGTCTCGGAAACGGGATC (.((.((....)).)).), the Tm in data set [1] worked out at 39 °C. Moreover, the folding enthalpy in data set [2] is -28.8 kcal/mol.

Regarding GGTCTGAAAAGACC (((((....))))), the Tm in data set [1] amounted to 61.7 °C. In addition, in data set [2], the folding enthalpy was -31.1 kcal/mol.
